Most compounds without a hit are left out; they make up all but 2.6% or so of the library.
mABHD4 FP: inhibits mouse alpha/beta hydrolase domain 4 | Q8VD66 | purified mABHD4, FP-Rh probe fluorescence polarization | inhibition, % at 8.92 µM | 0.54% of 370,000 active;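 active = inhibition exceeding the mean over every tested compound plus 3 SD, cut at about 30% in these data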;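 also: 0% = plate median of compound wells and 100% = S159A mutant with DMSO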
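Assay system: Wild-type mouse ABHD4 protein | Medium: HEPES pH 7.0 buffer, 150 mM NaCl, 0.01% Pluronic F-127 | Incubation: Enzyme–compound pre-incubation 45 min, then probe 60 min, both 25 °C | Technique: Fluorescence polarization with parallel and perpendicular emission, 525/598 nm | Evaluation: % inhibition of FP-Rh probe binding versus controls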
HTRA1 inhibitor: inhibitors of human serine peptidase HTRA1 | recombinant HTRA1, FP-rhodamine activity-based probe, fluorescence polarization | inhibition, % at 5.96 µM | 0.5% of 340,000 active | AID 504803; in the data active = inhibition above about 36%;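 also: 0% = enzyme with DMSO and 100% = wells lacking enzyme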
PRMT1 inh: blocks human protein arginine methyltransferase 1. 1.3% of 370,000 active. AID 652257. inhibition, % at 2.79 µM. Q99873. recombinant PRMT1, activity-based probe fluorescence polarization;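 active = inhibition above about 21% made by adding two undisclosed values, limit read from the data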
TCR-CD3 inh: blocks the human TCR-CD3 interaction | AID 651800 | TAMRA-labeled TCR probe fluorescence, biochemical | 0.37% of 360,000 active | inhibition, % at 9.4 µM;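 also: recombinant mutant TCR 2C K166C tagged with TAMRA read by polarization; 0% = receptor in buffer alone and 100% = receptor with positive control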
SIAE primary: blocks human sialic acid acetylesterase; SIAE FP-Rh probe binding, fluorescence polarization; AID 1053197; Q9HAT2; 0.69% of 370,000 active; inhibition, % at 9.66 µM;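 active = inhibition above a cutoff: mean of compounds within the control limits plus 3 SD of those, cut at about 17% in these data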;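 also: 0% = plate median of compound wells and 100% = probe without SIAE protein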
Target sequence (Q9HAT2 whole entry, looked up): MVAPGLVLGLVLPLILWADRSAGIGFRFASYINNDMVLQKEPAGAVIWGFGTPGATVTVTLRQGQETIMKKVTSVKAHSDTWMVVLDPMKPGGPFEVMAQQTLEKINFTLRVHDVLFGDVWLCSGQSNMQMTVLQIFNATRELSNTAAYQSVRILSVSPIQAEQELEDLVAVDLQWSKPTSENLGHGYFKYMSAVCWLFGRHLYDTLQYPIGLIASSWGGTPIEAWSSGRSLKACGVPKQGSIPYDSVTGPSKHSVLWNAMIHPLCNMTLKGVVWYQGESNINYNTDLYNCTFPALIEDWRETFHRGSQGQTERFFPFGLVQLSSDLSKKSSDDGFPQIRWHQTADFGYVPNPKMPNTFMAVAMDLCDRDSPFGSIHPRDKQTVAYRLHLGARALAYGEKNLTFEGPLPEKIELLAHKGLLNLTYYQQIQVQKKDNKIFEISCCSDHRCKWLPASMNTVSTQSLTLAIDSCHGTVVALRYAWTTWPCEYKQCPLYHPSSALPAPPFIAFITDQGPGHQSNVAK
HTRA1 inh conf: confirmation of human HTRA1 inhibitors | shares compounds with HTRA1 inhibitor | recombinant HTRA1, FP-rhodamine activity-based probe, fluorescence polarization | inhibition, % at 5.96 µM | 66% of 1,600 active;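 active = mean inhibition over three repeats above a set limit taken from the earlier primary screen, cut at about 37% in these data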;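 also: 0% = HTRA1 with DMSO and 100% = wells lacking HTRA1; inhibitors block probe binding so polarization drops and inhibition rises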
BSA TAMRA ctr: BSA probe counter-screen for TCR-CD3 inhibitors | shares compounds with TCR-CD3 inh | TAMRA-labeled BSA probe fluorescence counterscreen | AID 652035 | 10% of 1,200 active | inhibition, % at 9.4 µM; in the data active = inhibition above about 23%;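 also: 0% = buffer low control and 100% = reference high control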
TCR-CD3 conf: TCR-CD3 interaction inhibition, confirmation; shares compounds with TCR-CD3 inh; TAMRA-labeled TCR probe fluorescence binding assay; inhibition, % at 9.4 µM; 48% of 1,200 active; AID 652036
PRMT1 inh conf: confirmation of human PRMT1 inhibitors. shares compounds with PRMT1 inh. recombinant His-PRMT1, activity-based probe fluorescence polarization. inhibition, % at 2.79 µM. 42% of 3,300 active. AID 687036;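 active = mean inhibition across replicates above the hit cutoff derived for the earlier primary screen, cut at about 22% in these data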
mABHD4 conf: confirmation of mouse ABHD4 inhibitors; shares compounds with mABHD4 FP; purified mABHD4, FP-Rh probe fluorescence polarization; inhibition, % at 8.92 µM; 55% of 1,800 active; AID 720658;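 active = mean inhibition across replicates above the hit cutoff set in the primary screen, cut at about 30% in these data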;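 also: 0% = wild-type ABHD4 with DMSO and 100% = catalytically dead S159A mutant with DMSO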
* = called active by the depositor; / = not tested or not shown. Rule as the data show it, unless noted: active = inhibition above about 19%; inactive = the rest.

SMILES | mABHD4 FP | HTRA1 inhibitor | PRMT1 inh | TCR-CD3 inh | SIAE primary | HTRA1 inh conf | mABHD4 conf | others
CC1CCC/C(=C\Nc2ccc(O)cc2)C1=O (stereo not given) | 44* | 39* | 15 | 24* | 16 | 9 | 22 | BSA TAMRA ctr=2;TCR-CD3 conf=3
O=C1CC(N2CCSCC2)C(=O)N1c1ccccc1 (stereo not given) | 3 | 9 | 10 | -1 | 2 | / | /
Oc1ccc(C2C[C@H]3CC[C@@H]2C3)cc1O (stereo not given in full) | 30* | 51* | 14 | -1 | 7 | 76* | 18
CN1CCN(C2=C(Cl)C(=O)c3ccccc3C2=O)CC1 | 37* | 50* | 18 | 15 | 13 | 48* | 32*
N=c1c(C(=O)NC2CCCCC2)cc2c(=O)n3ccccc3nc2n1Cc1ccccc1 | 9 | -5 | 0 | -1 | 1 | / | /
NC(=O)c1ncn2c(=O)n(CCCl)nnc12 | 10 | / | 5 | 1 | 5 | / | /
C=CCN1C(=O)[C@@H](CC(=O)N2CCCCC2)[C@]2(C(=O)OC)CCCCC=C12 | 7 | / | -3 | / | 7 | / | /
CC(C)N=c1cc2n(-c3ccc(Cl)cc3)c3ccccc3nc-2cc1Nc1ccc(Cl)cc1 | 61* | 70* | 15 | 12 | 17 | 51* | 78*
COc1cc(NCCCC(C)N)c2ncccc2c1 (stereo not given) | 47* | 62* | 4 | 62* | 44* | 12 | 27 | BSA TAMRA ctr=22;TCR-CD3 conf=14
O=C1Nc2ccccc2/C1=C\C(=O)c1ccccc1 | 7 | -7 | 13 | 0 | -5 | / | /
CN1CCc2c(c3ccccc3n2Cc2ccccc2)C1 | -7 | -3 | -2 | -7 | 7 | / | / | BSA TAMRA ctr=2;TCR-CD3 conf=3
Oc1ccccc1N=Cc1c(O)ccc2oc3c(c12)CCCC3 | 30* | 43* | 15 | 9 | 7 | 68* | -5
CNc1ccc(Br)cc(C(=O)/C=C/c2cc(OC)ccc2OC)c1=O | 38* | 39* | 26* | 16 | 17* | 9 | 40*
O=c1c2ccccc2nc(COc2ccccc2)n1/N=C/c1ccc(O)c(O)c1 | 36* | 72* | 0 | 17 | -2 | 82* | 11
C=CCN1[C@H](CO)[C@H](c2ccccc2)[C@@H]1C#N | 8 | / | 6 | / | -5 | / | /
O=C1CCCC2=C1C(c1ccc(O)c(O)c1)Nc1ccc3ccccc3c12 (stereo not given) | 32* | 64* | 17 | 4 | 9 | 72* | 26
Cc1ccc(Nc2ccc(N)cc2S(=O)(=O)O)cc1 | 65* | 80* | 33* | 0 | 14 | 21 | 18 | PRMT1 inh conf=9
COc1cccc2c(=O)c3c([nH]c12)OC(C)(C)C3 | 4 | 1 | -2 | -5 | 4 | / | /
CCOC(=O)CC[C@@]1(C(=O)OCC)C[C@@H](CC(=O)NCc2ccc(C)o2)C(=O)N2CCCC=C21 | 2 | / | 11 | / | -4 | / | /
C[C@H](CO)N1C[C@H](C)[C@H](CN(C)C(=O)Nc2ccc3c(c2)OCO3)OCc2cnnn2CCCC1=O | 3 | / | 1 | -3 | 2 | / | /
Nc1nc(-c2ccccc2)c(N=Nc2ccccc2Cl)s1 | 46* | 73* | 1 | 11 | 14 | 115* | 76*
COC(=O)[C@]12C[C@H](CC(=O)NCCc3ccccc3OC)C(=O)N(Cc3ccc4c(c3)OCO4)C1=C[C@H](C(C)(C)C)O[C@@H]2C | -14 | / | 2 | 4 | -2 | / | /
Cc1cccc(N/N=C/c2ccc(O)c(O)c2O)c1 | 36* | 59* | 33* | 6 | -2 | 62* | 35*
O=c1oc(-c2ccc(O)c(O)c2)cc2cc(O)cc(O)c12 | 51* | 56* | 4 | 18 | 12 | 124* | 36*
CCCCCCCCN1C(=O)[C@@H](CC(=O)NCc2cccs2)C[C@@]2(C(=O)OC)C1=C[C@H](C(C)C)O[C@@H]2C1CC1 | -8 | / | 1 | / | 3 | / | /
SMILES | mABHD4 FP | HTRA1 inhibitor | PRMT1 inh | TCR-CD3 inh | SIAE primary | HTRA1 inh conf | mABHD4 conf | others
N#C/C(=C\c1ccc(O)c(O)c1)C(=O)NCCc1ccccc1 | 51* | 71* | 12 | 8 | 15 | 93* | 33*
Cn1c(SCC(=O)c2ccccc2)nnc1-c1ccco1 | 3 | 1 | 0 | 7 | 3 | / | /
CC(=O)N1CCC(=NNC(=O)c2cc3ccccc3cc2O)CC1 | 34* | 51* | 0 | 17 | 8 | 24 | 21
COc1cc(-c2nnc(SCc3cc(=O)oc4cc(O)c(O)cc34)o2)cc(OC)c1OC | 33* | 47* | 17 | 28* | 1 | 35 | / | BSA TAMRA ctr=-16;TCR-CD3 conf=40*
N#Cc1c(N)nc2c3c(sc(=N)c2c1N)NC(=O)CC3c1c(F)cccc1Cl (stereo not given) | 35* | 63* | 1 | 10 | 0 | 25 | 17
CC(C)(C)OC(=O)N1CCC(N[C@@H](Cc2c[nH]c3ccccc23)C(=O)NCCc2c[nH]c3ccccc23)(C(=O)NC2CCCCC2)CC1 | -8 | / | -3 | / | 9 | / | /
NC(=S)NN=Cc1nccc2c(C(F)(F)F)cccc12 | 31* | 69* | -1 | -3 | 6 | 80* | 32*
COC(=O)[C@]12C[C@H](CC(=O)N3CCCC3)C(=O)N(Cc3ccc(Cl)cc3Cl)C1=C[C@H](C(C)(C)C)O[C@@H]2C | -2 | / | 1 | / | 2 | / | /
COC(=O)[C@]12C[C@H](CC(=O)NCCc3ccccc3OC)C(=O)N(Cc3cccc4ccccc34)C1=C[C@H](C(C)(C)C)O[C@@H]2C | -9 | / | -8 | / | -8 | / | /
COc1ccc(NC(=S)NNc2ccc(S(=O)(=O)Nc3ccccc3C(=O)O)cc2[N+](=O)[O-])cc1 | 74* | 74* | 17 | 1 | -11 | 73* | 96*
O=C(CSc1ccccn1)Nc1ccc2c(c1)C(=O)c1ccccc1C2=O | 8 | 1 | 1 | 6 | -3 | / | /
CCCCCCCCCCCCCCCC[N+](C)(C)CCl | 50* | 65* | 1 | 11 | -3 | 74* | 12
O=C(CSc1nnc(-c2ccc(Cl)cc2)n1-c1ccccc1)NN=Cc1c[nH]c2ccccc12 | -6 | / | -7 | / | 11 | / | /
O=C(CS(=O)CC(=O)Nc1ccccc1-c1ccccc1)Nc1ccc(F)cc1 (stereo not given) | -10 | 4 | 6 | 1 | -3 | / | /
CCCC(=O)C1=C(c2ccccc2)C(C#N)(C#N)C(C#N)=C1N | 38* | 38* | 18 | 1 | 13 | 55* | 22
CCCC1CCC2(CC1)CCC2OC(=S)Nc1ccccc1Cl (stereo not given) | -11 | / | 1 | / | -5 | / | /
O=C(Cn1nnc(-c2ccccc2)n1)N/N=C/c1cc([N+](=O)[O-])ccc1O | 4 | 7 | 0 | 16 | 0 | / | /

Bioassay records from PubChem BioAssay.
